Results on 18 compounds are retold here after ChEMBL document CHEMBL3769318, “The Rational Design of Selective Benzoxazepin Inhibitors of the α-Isoform of Phosphoinositide 3-Kinase Culminating in the Identification of (S)-2-((2-(1-Isopropyl-1H-1,2,4-triazol-5-yl)-5,6-dihydrobenzo[f]imidazo[1,2-d][1,4]oxazepin-9-yl)oxy)propanamide (GDC-0326)” (J Med Chem, 2016).

Data set [1] concerns the target Phosphatidylinositol 4,5-bisphosphate 3-kinase catalytic subunit alpha isoform (Homo sapiens, UniProt P42336). Briefly: Inhibition of recombinant PI3K alpha (unknown origin) using PIP2 as substrate by fluorescence polarization assay. The conditions noted are these: read-out: Ki(app). In general terms: In fluorescence polarisation assays a small probe gives low polarisation when free and higher when bound to something large.

The test system of data set [2] is Hepatocyte. Briefly: Drug metabolism in human hepatocytes. Format: ADME, cell-based.
Data set [3] in a line: Clearance in Sprague-Dawley rat at 1 mg/kg, iv. It counts as ADME, organism-based. The conditions noted are these: in vivo.
Data set [4] has as its system Hepatocyte. In words: Drug metabolism in rat hepatocytes. It counts as ADME, cell-based.
Data set [5] can be described thus: Antiproliferative activity against human MCF7-neo/Her2 cells after 3 days by luminescence plate reader method. It counts as functional, cell-based. The conditions noted are these: 72 h.
A short description of data set [6]: Antiproliferative activity against human PC3 cells after 4 days by luminescence plate reader method. It counts as functional, cell-based. The conditions noted are these: PC-3, 96 h.
The nature of data set [7]: animal or person. The conditions noted are these: Homo sapiens, KPL4, po, 504 h, read-out: TGI.
Data set [8] in a line: Clearance in NCR nude mouse at 1 mg/kg, iv. Format: ADME, organism-based. The conditions noted are these: in vivo.
The subject of data set [9] is Mus musculus. Briefly: Volume of distribution at steady state in NCR nude mouse at 1 mg/kg, iv. The conditions noted are these: in vivo.
Data set [10] can be described thus: Cytotoxicity against human KPL4 cells after 4 days by luminescence plate reader method. It counts as functional, cell-based. The conditions noted are these: KPL4, 96 h.
A short description of data set [11]: Oral bioavailability in NCR nude mouse at 25 mg/kg. The conditions noted are these: in vivo. It counts as ADME, organism-based.
A short description of data set [12]: Plasma protein binding in CD-1 mouse at 5 uM after 4 hrs by LC-MS/MS analysis. Format: ADME, cell-free. The conditions noted are these: mouse, 4 h, 5 µM. In short, it runs like this: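 Equilibrium dialysis of pooled plasma (n ≥ 3) spiked with compound at 5 µM total against PBS pH 7.4, 37 °C, 5% CO2, for 4 h; plasma and buffer concentrations measured by LC-MS/MS; percent unbound calculated as buffer/plasma ×100.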

Data set [13] can be described thus: animal or person. The conditions noted are these: Homo sapiens, po, 504 h, read-out: TGI.
The species entered for data set [14] is Mus musculus. Briefly: animal or person. The conditions noted are these: 1 h, read-out: INH.
Data set [15] can be described thus: Toxicity in SCID beige mouse xenografted with human KPL4 cells. It counts as organism-based. The conditions noted are these: in vivo. In outline: (§1)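 Breast cancer xenografts: MCF7-neo/HER2 grown in nude mice, KPL-4 in scid beige mice. Compound given orally once daily for 21 days at 0.78, 1.56, 3.25, 6.25 or 12.5 mg/kg in 0.5% methylcellulose/0.2% Tween-80, versus vehicle-treated mice. Tolerability judged by body weight loss, with under 10% loss as the criterion.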

Data set [16] in a line: Toxicity in nude mouse xenografted with human MCF7-neo/Her2 cells. Format: organism-based. In outline: as §1
(A xenograft is tissue or cells of one species grown in another, often human tumour cells in immunodeficient mice.)

Phosphatidylinositol 4,5-bisphosphate 3-kinase catalytic subunit alpha isoform, sequence (P42336 whole entry, canonical isoform): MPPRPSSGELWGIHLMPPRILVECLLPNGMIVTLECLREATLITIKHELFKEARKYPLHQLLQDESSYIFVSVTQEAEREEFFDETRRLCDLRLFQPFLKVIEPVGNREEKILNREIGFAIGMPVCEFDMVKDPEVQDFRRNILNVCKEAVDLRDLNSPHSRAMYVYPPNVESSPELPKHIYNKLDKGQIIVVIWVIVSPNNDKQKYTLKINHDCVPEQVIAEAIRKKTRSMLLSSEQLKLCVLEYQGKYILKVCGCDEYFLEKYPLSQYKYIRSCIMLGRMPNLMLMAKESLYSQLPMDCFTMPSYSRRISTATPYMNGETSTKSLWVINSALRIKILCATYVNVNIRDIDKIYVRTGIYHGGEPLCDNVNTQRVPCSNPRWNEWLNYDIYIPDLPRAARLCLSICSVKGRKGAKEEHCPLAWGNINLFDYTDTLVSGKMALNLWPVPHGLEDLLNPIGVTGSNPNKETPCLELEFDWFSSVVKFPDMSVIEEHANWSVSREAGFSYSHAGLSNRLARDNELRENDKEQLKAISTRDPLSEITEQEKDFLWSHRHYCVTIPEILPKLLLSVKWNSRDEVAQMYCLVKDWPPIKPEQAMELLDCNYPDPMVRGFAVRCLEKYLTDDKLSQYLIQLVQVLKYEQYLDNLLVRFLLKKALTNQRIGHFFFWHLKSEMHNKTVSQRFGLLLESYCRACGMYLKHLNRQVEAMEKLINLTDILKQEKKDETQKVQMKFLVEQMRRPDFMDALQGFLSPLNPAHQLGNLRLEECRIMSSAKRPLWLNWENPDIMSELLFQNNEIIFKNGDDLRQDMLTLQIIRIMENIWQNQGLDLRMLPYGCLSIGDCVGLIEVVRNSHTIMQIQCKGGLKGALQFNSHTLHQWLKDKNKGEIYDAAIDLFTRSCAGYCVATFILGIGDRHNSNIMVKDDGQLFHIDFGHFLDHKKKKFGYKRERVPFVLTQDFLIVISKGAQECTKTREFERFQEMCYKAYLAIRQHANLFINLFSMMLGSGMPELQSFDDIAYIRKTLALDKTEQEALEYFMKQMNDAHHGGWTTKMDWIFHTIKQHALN

As usually defined, the clearance is the volume of plasma or blood freed of the substance per unit of time. Consider `CC(C)n1ncnc1-c1cn2c(n1)-c1cnc(N3CCC[C@H]3C(N)=O)cc1OCC2`, for which the Ki in data set [1] amounted to 0.1 nM. In addition, the Drug metabolism result in [2] and in [4] was “metabolite_notdetected” each time. This compound displayed a clearance in [3] of 83 mL/min/kg.
For `COc1cc2c(cn1)-c1nc(-c3ncnn3C(C)C)cn1CCO2`, in data set [1], the Ki is 3.6 nM.
What is called EC50 is the concentration that produces a half-maximal response. Consider `CC(C)n1ncnc1-c1cn2c(n1)-c1ccc(O[C@H](C)C(N)=O)cc1OCC2`, for which the concentration giving a half-maximal response (EC50) is 1000 nM in data set [5] and 4600 nM in data set [6].
Broadly, the Vdss is the apparent volume that relates the amount in the body to the concentration in plasma or blood. As usually defined, the bioavailability is the share of a dose that reaches the circulation, judged against a reference dose that is usually intravenous. Turning to `Cc1nc(-c2cn3c(n2)-c2ccc(-c4cnn(C(C)(C)C(N)=O)c4)cc2OCC3)n(C(C)C)n1` [TASELISIB], the figures for the inhibition in vivo at 25 mg/kg in data set [7], in data set [13] and in data set [14] were 125%, 116% and 74%, respectively. The clearance in data set [8] was found to be 3 mL/min/kg. The concentration giving a half-maximal response (EC50) in data set [5] is 30 nM; in [10], 10 nM. For the same compound, in data set [9], the Vdss turned out to be 0.3 L/kg. For the same compound, the bioavailability in [11] amounted to 100%. The compound also had a PPB in data set [12] of 97.5%. The MTD in data set [15] and in data set [16] was 25 mg/kg each time.
`CNC(=O)[C@@H]1CCCN1c1cc2c(cn1)-c1nc(-c3ncnn3C(C)C)cn1CCO2`: the Ki in data set [1] turned out to be 30 nM.
For the compound `CC(C)n1ncnc1-c1cn2c(n1)-c1ccc(N3CC[C@H]3C(N)=O)cc1OCC2`, the 50% effective concentration (EC50) in data set [5] was found to be 50 nM; in data set [6] it was 230 nM. Also, in [1], the Ki was 0.1 nM.
`CC(C)n1ncnc1-c1cn2c(n1)-c1cnc(N(C)CC(N)=O)cc1OCC2`: in data set [1], the Ki was 0.2 nM.
For `CC(C)n1ncnc1-c1cn2c(n1)-c1cnc(OC(C)(C)C(N)=O)cc1OCC2`, the Ki in data set [1] is 3.1 nM.
In the case of `CC(C)n1ncnc1-c1cn2c(n1)-c1ccc(OCC(N)=O)cc1OCC2`, the EC50 in data set [5] and in data set [6] was 200 nM in each case. For the same compound, the Ki in [1] amounted to 0.3 nM.
For `COC(=O)Nc1ccc2c(c1)OCCc1cc(-c3nncn3-c3ccccc3Cl)sc1-2`, the Ki in data set [1] amounted to 1 nM.
With `CC(C)n1ncnc1-c1cn2c(n1)-c1cnc(O[C@@H](C)C(N)=O)cc1OCC2`, the Ki in [1] turned out to be 1 nM. Also, the clearance in data set [3] was determined as 62 mL/min/kg.
In the case of `CC[C@H](Oc1ccc2c(c1)OCCn1cc(-c3ncnn3C(C)C)nc1-2)C(N)=O`, the EC50 in [5] was determined as 200 nM; in [6], 2900 nM. Besides, in data set [1], the Ki was found to be 0.5 nM.
Turning to `CC(C)n1ncnc1-c1cn2c(n1)-c1cnc(N3CCC[C@@H]3C(N)=O)cc1OCC2`, the Ki in data set [1] was 3.2 nM.
Still for that read-out and setting: to `CC(C)n1ncnc1-c1cn2c(n1)-c1cnc(OCC(N)=O)cc1OCC2` belongs 0.9 nM.
As to `CC(C)n1ncnc1-c1cn2c(n1)-c1cnc(N3CCCC3)cc1OCC2`, the Ki in data set [1] was 1.3 nM. In data set [3], the clearance turned out to be 125 mL/min/kg.
On to `CC(C)n1ncnc1-c1cn2c(n1)-c1ccc(N3CCC[C@H]3C(N)=O)cc1OCC2`, for which the values for the concentration for a half-maximal effect (EC50) in data set [5] and in data set [6] were 10 nM and 150 nM, respectively. Also, the Ki in [1] was found to be 0.03 nM. For the same compound, the clearance in data set [3] was determined as 33 mL/min/kg.
On to `CC(C)n1ncnc1-c1cn2c(n1)-c1cnc(N)cc1OCC2`, for which, in [1], the Ki worked out at 1.2 nM.
For the compound `CC(C)n1ncnc1-c1cn2c(n1)-c1ccc(N3CCCC[C@H]3C(N)=O)cc1OCC2`, the concentration giving a half-maximal response (EC50) was 30 nM in data set [5] and 870 nM in data set [6]. For the same compound, in data set [1], the Ki was 0.3 nM.
